From PubChem BioAssay
Inconclusive results are not listed.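 How the source made its calls, unless noted: active means RAM network inhibition above 8.4% in each of two replicates, 3 SD over the compound average; inconclusive means above 8.4% inhibition in only one replicate; inactive means 8.4% inhibition or less in each replicate.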

Assays:
[1] = S. cerevisiae growth inhibition in permissive medium (OD615), pilot counter-assay for S. cerevisiae lifespan shortening project, permissive growth control (AID 705;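 active means growth inhibition above 25% in both replicates, a cutoff set 3 SD above the mean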); conditions: OD615, 24 h, at 10 µM, hits give high values
Procedure, shortened: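 assay system = Saccharomyces cerevisiae strain carrying genetically modified DeaD replicative-lifespan system | medium = SC raffinose/galactose permissive medium | dosing = 10 µM single dose, 0.25% DMSO | schedule = 24 h compound exposure at 30 °C after 4 h pre-growth | measured by = OD at 615 nm | read-out basis = growth inhibition from lowered OD615 after 24 h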

[2] = S. cerevisiae growth inhibition in restrictive medium, OD615, pilot screen, restrictive growth control, yeast lifespan reduction project (AID 706;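 active means growth inhibition above a set limit, 3 SD over mean compound inhibition, in both replicates, cut at about 43% in these data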;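 further: modified DeaD lifespan yeast strain shifted to restrictive glucose medium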); conditions: OD615, 48 h, at 10 µM, hits give high values
Procedure, shortened: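 Buffer or medium: CSMM-D glucose medium. Material: genetically modified Saccharomyces cerevisiae, DeaD replicative lifespan assay strain. Times: 48 h compound exposure at 30 °C. Measured by: optical density at 615 nm.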

[3] = doxorubicin toxicity protection in MRP-1 cells – H69AR cells, CellTiter-Glo, duplicate, MRP-1 activator project, pilot screen (AID 807;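 active means viability increase at or above a cutoff of the median across tested compounds plus 3 SD, cut at about 8.5% in these data, passing the limit was not always enough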;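 further: compound pretreatment 18-22 h then 72 h combined with doxorubicin; 0% = doxorubicin alone and 100% = vehicle without doxorubicin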); conditions: H69AR viability with doxorubicin, CellTiter-Glo luminescence; at 10 µM; hits give high values
[4] = viability of HCT116 without oncogenic beta-catenin – human colon tumor cells, pilot screen (AID 823;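 active means cell viability at or below a set limit in both duplicate runs, the limit being the all-compound median minus 4 SD, cut at about 23% in these data, passing the limit was not always enough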;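 further: 0% = wells killed by 20 µM Hyamine and 100% = untreated DMSO cell wells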); conditions: HCT116 beta-catenin knockout viability, CellTiter-Glo, 60 h; at 10 µM; hits give low values
[5] = viability of PTEN-null HCT116 cells – cell-based, HCT116 clonal line, CellTiter-Glo, pilot screen (AID 824;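 active means viability at or below 27.92% in each of two runs, the all-compound median minus 4 SD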;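 further: 0% = 20 µM Hyamine control and 100% = vehicle cell control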); conditions: HCT116 PTEN-deleted viability, 60 h, at 10 µM, hits give low values
[6] = RAM pathway blockade in budding yeast – dse1pr::URA3 reporter, 5-FOA selection, pilot screen (AID 869;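 active means inhibition over a set limit, the all-compound mean plus 3 SD, in both replicate runs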;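 further: 0% = DMSO wells with no growth and 100% = 10 µM 1-NA-PP1 with full growth; RAM network block rescues cells from 5-FOA so hits raise OD615 growth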); conditions: S. cerevisiae dse1pr::URA3 5-FOA growth, OD615, 2 d; at 10 µM; hits give high values; strain carries analog-sensitive mutant Cbk1 kinase
[7] = RAM signaling pathway blockade in yeast – S. cerevisiae, Pdr1DBD-CYC8 efflux-inhibited sensitized strain, primary screen (AID 1298);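 further: 0% = DMSO untreated cells without growth and 100% = 10 µM 1-NA-PP1 full growth; higher means more yeast growth rescued from 5-FOA killing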; conditions: S. cerevisiae cbk1-as DSE1-URA3 strain, 5-FOA growth OD615, 2 d; at 50 µM; hits give high values

Fc1ccccc1COc1cccc(/C=N/n2cnnc2)c1
inactive: growth inhibition [1] 2.62% | growth inhibition [2] 11.6% | viability increase [3] 0.12% | viability [4] 96.2% | viability [5] 84.9% | inhibition [6] 0.35% | RAM network inhibition [7] 0.15%

CCOC(=O)CCn1cc(F)c(=O)n(Cc2ccccc2)c1=O
inactive: growth inhibition [1] 3.69% | growth inhibition [2] 2.14% | viability increase [3] -0.3% | viability [4] 105% | viability [5] 96.1% | inhibition [6] 0.42% | RAM network inhibition [7] 1.43%

COCCOC(=O)C1=C(C)NC(=O)NC1c1ccc(OC(=O)c2ccco2)c(OC)c1 (stereo unspecified)
inactive: growth inhibition [1] 7.03% | growth inhibition [2] -14.5% | viability increase [3] -2.68% | viability [4] 97.8% | viability [5] 92.7% | inhibition [6] 2.5% | RAM network inhibition [7] 4.12%

COc1ccc(NCCNc2ccc(OC)cc2)cc1
inactive: growth inhibition [1] 5.4% | growth inhibition [2] 7.97% | viability increase [3] -0.82% | viability [4] 58.9% | viability [5] 59.5% | inhibition [6] 0.6% | RAM network inhibition [7] 6.32%

O=C1CC(c2ccco2)CC(O)=C1C=NCCO (stereo unspecified)
inactive: growth inhibition [1] -12.7% | growth inhibition [2] -1.73% | viability increase [3] 0.27% | viability [4] 104% | viability [5] 105% | inhibition [6] 1.79% | RAM network inhibition [7] 3.26%

Cc1cc(NC(=O)CSc2cn(C)c3ccccc23)no1
inactive: growth inhibition [1] -8.73% | growth inhibition [2] 4.95% | viability increase [3] -2.87% | viability [4] 97.6% | viability [5] 99.1% | inhibition [6] 0.48% | RAM network inhibition [7] 1.44%

CNC(=O)N(C1=NCC(C)(C)S1)c1ccc(F)c(Cl)c1
inactive: growth inhibition [1] -4.53% | growth inhibition [2] -16.6% | viability increase [3] -6.94% | viability [4] 40.4% | viability [5] 35.7% | inhibition [6] 1.26% | RAM network inhibition [7] 4.61%

Cn1cccc1Cc1nnc(SCC(=O)N2CCCC2)n1CCc1ccccc1
inactive: growth inhibition [1] 1.38% | growth inhibition [2] 16.7% | viability increase [3] -1.41% | viability [4] 103% | viability [5] 102% | inhibition [6] 0.04% | RAM network inhibition [7] 1.63%

Cc1ccc(S(=O)(=O)Nc2ccc3nc(N)sc3c2)cc1
inactive: growth inhibition [1] 6.55% | growth inhibition [2] 13.4% | viability increase [3] -4.39% | viability [4] 82.6% | viability [5] 85.5% | inhibition [6] 0.19% | RAM network inhibition [7] 2.92%

COc1ccc(-c2ccc(=O)n(CC(=O)N3CCN(c4ccccc4OC)CC3)n2)cc1
inactive: growth inhibition [1] -4.48% | growth inhibition [2] 12% | viability increase [3] 2.33% | viability [4] 89.7% | viability [5] 92.9% | inhibition [6] 1.15% | RAM network inhibition [7] 7.61%

COc1cccc(-c2nc(CS(=O)CC(=O)NCc3ccccc3)c(C)o2)c1 (stereo unspecified)
inactive: growth inhibition [1] -9.55% | growth inhibition [2] -15.4% | viability increase [3] 1.16% | viability [4] 99.5% | viability [5] 96.2% | inhibition [6] 1.11% | RAM network inhibition [7] 4.44%

Cc1cc(C)cc(OCC(O)CN2C(=O)NC(C)(C)C2=O)c1 (stereo unspecified)
inactive: growth inhibition [1] 2.01% | growth inhibition [2] 2.59% | viability increase [3] 0.13% | viability [4] 108% | viability [5] 103% | inhibition [6] -0.255% | RAM network inhibition [7] 2.26%

Cn1cc(SCC(=O)N2CCN(c3ccccc3)CC2)c2ccccc21
inactive: growth inhibition [1] -0.395% | growth inhibition [2] 11.5% | viability increase [3] -4.68% | viability [4] 91.3% | viability [5] 88.4% | inhibition [6] 1.52% | RAM network inhibition [7] 7.36%

CCCNC(=O)C1CC(=O)N(c2ccc(OCC(=O)Nc3cccc(C)c3C)cc2)C1 (stereo unspecified)
inactive: growth inhibition [1] -13.4% | growth inhibition [2] -14.8% | viability increase [3] -1.99% | viability [4] 106% | viability [5] 97.7% | inhibition [6] 2.35% | RAM network inhibition [7] 1.01%

COc1ccc(C2C(C(=O)NCCN(C)C)c3ccccc3C(=O)N2C)cc1OC (stereo unspecified)
inactive: growth inhibition [1] -7.69% | growth inhibition [2] -1.69% | viability increase [3] -0.77% | viability [4] 100% | viability [5] 97.9% | inhibition [6] -0.2% | RAM network inhibition [7] 1.92%

COc1ccc(Cl)cc1N(CC(=O)Nc1ccc2c(c1)OCCO2)S(C)(=O)=O
inactive: growth inhibition [1] -2.33% | growth inhibition [2] 0.055% | viability increase [3] -2.78% | viability [4] 92.7% | viability [5] 89.4% | inhibition [6] 3.33% | RAM network inhibition [7] 2.8%

O=C(CN1C(=O)CCC1=O)Nc1nc(-c2ccccn2)cs1
inactive: growth inhibition [1] -5.94% | growth inhibition [2] -9.21% | viability increase [3] -0.35% | viability [4] 106% | viability [5] 101% | inhibition [6] 0.045% | RAM network inhibition [7] 3.42%

Cn1c(/N=C/c2cccs2)nc2ccccc21
inactive: growth inhibition [1] -8.72% | growth inhibition [2] -5.94% | viability increase [3] -2.39% | viability [4] 93.9% | viability [5] 94.8% | inhibition [6] 2.46% | RAM network inhibition [7] 1.77%

Cn1c(NC(=O)c2ccc3c(c2)OCO3)cc(=O)n(C)c1=O
inactive: growth inhibition [1] -5.14% | growth inhibition [2] -2.67% | viability increase [3] 0.04% | viability [4] 98.5% | viability [5] 92.3% | inhibition [6] 1.05% | RAM network inhibition [7] -2.06%

CCc1nc(C)cn1S(=O)(=O)c1cc(C)c(OC)cc1C
inactive: growth inhibition [1] -0.385% | growth inhibition [2] 0.98% | viability increase [3] 0.56% | viability [4] 102% | viability [5] 103% | inhibition [6] 1.69% | RAM network inhibition [7] 12.1%

CSC(=NS(=O)(=O)c1ccc(C)cc1)SC
inactive: growth inhibition [1] -11% | growth inhibition [2] -20.2% | viability increase [3] -1.03% | viability [4] 94.6% | viability [5] 93.1% | inhibition [6] 2.02% | RAM network inhibition [7] 4.14%

Cc1nc(CNS(=O)(=O)c2ccc3c(c2)CCCC3)cs1
inactive: growth inhibition [1] -5.81% | growth inhibition [2] -2.64% | viability increase [3] -1.72% | viability [4] 96.7% | viability [5] 73.8% | inhibition [6] 1.51% | RAM network inhibition [7] 0.22%

CCOC(=O)C(C)Sc1ncnc2nc[nH]c12 (stereo unspecified)
inactive: growth inhibition [1] -1.5% | growth inhibition [2] -25.9% | viability increase [3] -1.35% | viability [4] 98.8% | viability [5] 99.2% | inhibition [6] 1.11% | RAM network inhibition [7] 3.25%

C=C(C)CSc1nc2c(c(=O)[nH]c(=O)n2C)n1Cc1ccccc1
inactive: growth inhibition [1] -16.7% | growth inhibition [2] -22.9% | viability increase [3] 3.2% | viability [4] 83.8% | viability [5] 78.3% | inhibition [6] 2.96% | RAM network inhibition [7] 7.74%

O=C(CCSCCc1ccccn1)Nc1nccs1
inactive: growth inhibition [1] 6.12% | growth inhibition [2] 8.44% | viability increase [3] -0.56% | viability [4] 102% | viability [5] 94.8% | inhibition [6] 2.55% | RAM network inhibition [7] 0.66%

CC(=O)Nc1ccc(NC(=O)CCC(=O)NCCO)cc1
inactive: growth inhibition [1] -10.7% | growth inhibition [2] -16.7% | viability increase [3] -0.28% | viability [4] 90.8% | viability [5] 92.8% | inhibition [6] 0.825% | RAM network inhibition [7] 5.19%

CCOC(=O)CNC(=O)Cn1cnc2sc(C)c(S(=O)(=O)N3CCC(C)CC3)c2c1=O
inactive: growth inhibition [1] -5.06% | growth inhibition [2] -1.62% | viability increase [3] -2.55% | viability [4] 94% | viability [5] 93.6% | inhibition [6] 0.32% | RAM network inhibition [7] 4.1%

CCc1c(C)sc(NC(=O)c2cc(C)no2)c1C#N
inactive: growth inhibition [1] 1.33% | growth inhibition [2] 8.59% | viability increase [3] -0.5% | viability [4] 99% | viability [5] 93.4% | inhibition [6] 1.31% | RAM network inhibition [7] 6.13%

CCN(CC)CCNC(=O)c1cn(CC)c2ccc(S(=O)(=O)N(C)C)cc2c1=O
inactive: growth inhibition [1] 0.365% | growth inhibition [2] 8.34% | viability increase [3] -1.41% | viability [4] 106% | viability [5] 101% | inhibition [6] 2.2% | RAM network inhibition [7] 2.04%

COc1ccc2nc(SCc3nc(N)nc(Nc4ccccc4)n3)[nH]c2c1
inactive: growth inhibition [1] -8.8% | growth inhibition [2] 15.4% | viability increase [3] 0.65% | viability [4] 67.7% | viability [5] 80.3% | inhibition [6] 0.72% | RAM network inhibition [7] 6.33%

O=C(NCC1CCCO1)c1ccc2c(c1)OCO2 (stereo unspecified)
inactive: growth inhibition [1] -3.01% | growth inhibition [2] 6% | viability increase [3] 0.18% | viability [4] 98.4% | viability [5] 94.3% | inhibition [6] 0.385% | RAM network inhibition [7] 3.13%

O=C(Cc1cc(=O)[nH]c(=O)[nH]1)N1CCN(C(=O)c2ccco2)CC1
inactive: growth inhibition [1] -10.2% | growth inhibition [2] -26.6% | viability increase [3] -2.96% | viability [4] 95.6% | viability [5] 95.6% | inhibition [6] 0.59% | RAM network inhibition [7] 1.53%

O=C(CC(c1ccccc1)c1ccccc1)NCCO
inactive: growth inhibition [1] -6.53% | growth inhibition [2] -4.9% | viability increase [3] 0.49% | viability [4] 100% | viability [5] 96.1% | inhibition [6] 2.24% | RAM network inhibition [7] 5.36%
